Screens as filed in PubChem BioAssay.
NSD2 HMT inh: NSD2 histone methyltransferase inhibitors, primary screen, biochemical, AlphaScreen, single concentration, set 2; Histone-lysine N-methyltransferase NSD2 (Homo sapiens), O96028; NSD2 peptide methylation, 120 min; inhibition, % at 12.5 µM; hit rate 0.54% among 310,000; AID 743445, 2014
SR-BI DiI-HDL act: activators of SR-BI mediated DiI-HDL uptake, primary screen, ldlA[mSR-BI] CHO cells, DiI fluorescence | 3 h; 100 = double the neutral-control signal | activation, % at 12.5 µM | hit rate 0.096% among 320,000;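 active = mean replicate activation of at least 60% and every replicate at or above 60%; inconclusive = mean or all-replicate condition met, but not both; inactive = mean below 60% and not all replicates reaching 60%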;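 also: 0% = median plate neutral-control signal and 100% = twice that signal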
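Assay system: CHO ldlA[mSR-BI] cells, LDL receptor-null, SR-BI overexpressing; medium: Ham's F12 with 0.5% BSA, HEPES 25 mM, pH 7.4; also added: DiI-HDL 10 µg/mL; timing: 3 h uptake period with compound, 37 °C; signal: DiI fluorescence, bottom read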
DYRK1A inh: rat Dyrk1A kinase inhibitors, primary screen, biochemical, single point, plate reader; Dual specificity tyrosine-phosphorylation-regulated kinase 1A (Rattus norvegicus), Q63470; ADP-Glo luminescence, NFATc1 peptide; inhibition, % at 12.5 µM; hit rate 0.43% among 310,000; AID 504441, 2011;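 also: plate controls were vehicle with enzyme for no effect and no enzyme for full effect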
CDK5 inh: inhibitors of human CDK5/p35 kinase, primary screen, biochemical, single concentration | Recombinant CDK5/p35, ADP-Glo luminescence, 60 min | inhibition, % at 10 µM | hit rate 0.01% among 330,000 | AID 488839, 2010;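 active = highest replicate inhibition of at least 50% and at least 75% of replicates reaching 50%; inconclusive = only one of the two criteria met; inactive = both criteria failed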;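 also: plate controls were DMSO neutral control for no effect and GW8510 at 10 µM for full effect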
dFosB activator: activators of delta FosB homodimer, primary screen, biochemical, fluorescence polarization, TAMRA-CDK5 oligo, single point | AID 493131, 2011 | activation, % at 25 µM | hit rate 0.99% among 340,000 | Protein FosB (Mus musculus), P13346 | purified delta FosB; percent of positive-control signal above neutral wells;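 active = mean activation above about 17%, with every replicate also reaching it, limit read from the data, passing the limit was not always enough; inconclusive = only one of the two conditions met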
Target sequence (P13346 whole entry, looked up): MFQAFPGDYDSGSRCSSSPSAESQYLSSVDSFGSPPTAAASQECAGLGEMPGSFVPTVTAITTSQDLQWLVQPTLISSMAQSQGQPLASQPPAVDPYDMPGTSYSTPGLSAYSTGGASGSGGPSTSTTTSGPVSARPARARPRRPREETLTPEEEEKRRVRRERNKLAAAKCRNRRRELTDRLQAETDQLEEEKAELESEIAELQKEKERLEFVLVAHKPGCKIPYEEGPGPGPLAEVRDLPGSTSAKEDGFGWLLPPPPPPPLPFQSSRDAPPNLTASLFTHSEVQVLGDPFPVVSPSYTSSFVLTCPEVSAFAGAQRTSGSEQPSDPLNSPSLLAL
SR-BI HDL uptake: inhibitors of SR-BI mediated HDL lipid uptake, primary screen, ldlA[mSR-BI] cells, fluorescence, single point | ldlA[mSR-BI] CHO cells, DiI-HDL uptake fluorescence, 3 h | Scavenger receptor class B member 1 (Mus musculus), Q61009 | AID 488896, 2010 | hit rate 0.96% among 320,000 | inhibition, % at 12.5 µM;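 active = mean replicate inhibition of at least 70% and a set share of replicates each scoring 70 or more; inconclusive = meets just one of the two criteria; inactive = fails both criteria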;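 also: 0% = median of neutral control wells and 100% = median of positive control wells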
Dyrk1A artifact: ADP-Glo luciferase interference without Dyrk1A, dose response, artefact control for Dyrk1A inhibitor project, biochemical, luminescence, cherry-pick, set 02; shares compounds with DYRK1A inh; ADP-Glo luciferase artifact assay, no Dyrk1A; AC50, µM (highest dose often 12 µM), for inactives: at the top dose activity change, negative = inhibition; 1,300 tested, under 10 active; AID 588348, 2011;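 active = fitted half-maximal dose AC50 no more than ten times the top valid tested dose, with luminescence dropping as dose rises; inconclusive = poor fit, or flat fit with 30 to 70% inhibition; inactive = the rest, signal increases included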
Alpha artifact: AlphaScreen signal interference with preloaded methylated product, dose response, artefact control for NSD2 inhibitor project, biochemical, cherry-picked samples; hit rate 9.4% among 1,500; shares compounds with NSD2 HMT inh; AID 1053174, 2014; AC35, µM (doses to about 10 µM), for the others: top-dose activity change, negative = signal loss; AlphaScreen artifact counterscreen, preloaded methylated H4 peptide; call rule not given here
Numbers without * were called inactive; i = inactive; ? = inconclusive; nt = not tested or not shown. The list is not random: actives were taken first. Their share in the collection is about 2.5%. Rule as the data show it, unless noted: active = inhibition above about 50%; inactive = the rest.

SMILES	NSD2 HMT inh	SR-BI DiI-HDL act	DYRK1A inh	CDK5 inh	dFosB activator	SR-BI HDL uptake	Dyrk1A artifact	others
O=C(NC(=S)N1CCCC(C(F)(F)F)C1)c1ccc(F)cc1 (stereo unspecified)	15	nt	6	-2	-6	nt	nt
OCC1OC(n2cnc3c(/C=C(\O)c4ccccc4)ncnc32)C(O)C1O (stereo unspecified)	0	-1	8	0	-5	1	nt
CCN1CCN(c2oc(-c3ccccc3)nc2S(=O)(=O)c2ccc(C)cc2)CC1	12	10	-13	0	-5	-10	nt
CC(=O)Nc1cccc(-c2cnc(NC(C)=O)cn2)c1	0	nt	nt	nt	nt	nt	nt
CS(=O)(=O)c1ccc2c(c1)sc1nc(=O)c(/C=C3/C=CC(=O)C(O)=C3)c(N)n12	119*	nt	55*	0	-16	nt	10%	Alpha artifact=7.1µM*
NS(=O)(=O)c1ccc(Nc2nc(-c3cccc([N+](=O)[O-])c3)cs2)cc1	0	-64	12	-2	-3	64	nt
S=C(Nc1cccnc1)Nc1cccc2cnccc12	108*	-8	60*	9	3	8	9%	Alpha artifact=2%
CCOc1ccc(-c2nnc(SCc3nc4ccccc4[nH]3)n2N)cc1	72*	-6	nt	-1	-7	6	nt	Alpha artifact=-4%
CCC1(c2ccccc2)CN(C)C1=O (stereo unspecified)	0	nt	nt	nt	nt	nt	nt
C(=C\c1ccccc1)/CSc1nnc(COc2ccccc2)n1Cc1ccco1	-4	nt	nt	nt	nt	nt	nt
COc1cc(-c2oc3cc(O)cc(O)c3c(=O)c2O[C@@H]2O[C@H](COC3O[C@@H](C)[C@H](O)[C@@H](O)[C@H]3O)[C@@H](O)[C@H](O)[C@H]2O)ccc1O (stereo partly specified)	nt	16	71*	0	-1	-16	7%
COc1ccc(-c2[nH]ncc2-c2ccc3c(c2)OCCO3)c(O)c1	10	12	60*	1	-6	-12	2%
O=C(NNC(=O)c1ccc2ccccc2c1O)c1ccccc1Cl	2	-35	8	0	-3	35	nt
Cc1oc2c(c(C)nn2-c2ccccc2)c(=O)c1Cl	7	nt	nt	nt	nt	nt	nt
O=C(c1ccc2c(c1)OCCCO2)N1CCCCC1	0	-6	59*	0	2	6	7%
Cc1cccnc1C(NC(=O)C1CCN(Cc2ccc(Oc3ccccc3)cc2)CC1)c1ccc(F)cc1 (stereo unspecified)	-6	nt	nt	nt	nt	nt	nt
Cc1ccc(NC(=O)COC(=O)c2ccc(S(=O)(=O)N3CCCCC3)cc2)cc1	-2	33	2	1	2	-33	nt
CN(C)CCN(C(=O)c1ccc2ccccc2c1)c1nc2ccc(Br)cc2s1	0	-6	2	-2	15	6	nt
O=C1c2ccccc2C(=O)c2[nH]cnc21	0	7	56*	1	2	-7	7%
O=C1COc2ccc(C(=O)COC(=O)c3ccc(S(=O)(=O)C(F)F)cc3)cc2N1	7	0	nt	-1	-1	0	nt
O=c1c(O[C@@H]2O[C@H](CO)C(O)C2O)c(-c2ccc(O)c(O)c2)oc2cc(O)cc(O)c12 (stereo partly specified)	nt	2	64*	-1	1	-2	13%
CCCn1nnc2ccccc2c1=O	-2	-4	-2	-1	-3	4	nt
CC(=O)NC12CC3CC(C1)CC(C(=O)N(C)CC(=O)Nc1ccc(F)c(F)c1F)(C3)C2	nt	10	nt	-2	2	-10	nt
Cc1cccc(-c2nnc(SCC(=O)c3ccc(O)cc3O)n2C)c1	96*	nt	-9	0	-1	nt	nt	Alpha artifact=-6%
Nc1nc(N)nc(-c2ccc(Cl)cc2)n1	-1	33	62*	1	2	-33	7%
SMILES	NSD2 HMT inh	SR-BI DiI-HDL act	DYRK1A inh	CDK5 inh	dFosB activator	SR-BI HDL uptake	Dyrk1A artifact	others
COc1ccc(C)cc1N(CC(=O)NCCSCc1cccc(Cl)c1)S(C)(=O)=O	1	5	7	-1	-4	-5	nt
COc1ccc2c(C#N)c3ccccn3c2c1	52*	-18	72*	1	-10	18	9%	Alpha artifact=9%
Cc1ccc(NC(=O)CCN2C(=O)c3cccc4cccc(c34)C2=O)cc1	-2	0	-2	1	6	0	nt
COc1ccc(NC(=O)NNC(=O)c2ccc(Cl)cc2Cl)cc1OC	-6	2	nt	0	-4	-2	nt
CN(C)c1ccc(-c2cc(O)c3ncccc3c2)cc1	nt	-7	8	1	-1	7	nt
CCOC(=O)C1=C(Nc2ccc(Br)cc2)C(=O)N(CC)C1	-1	nt	nt	nt	nt	nt	nt
Cc1cc(C(=O)OCC(=O)NC2CCCC(C)C2C)c(C)o1 (stereo unspecified)	0	10	1	1	3	-10	nt
NC(=O)c1[nH]cnc1N=NN(CCO)Cc1ccccc1	69*	nt	nt	nt	nt	nt	nt	Alpha artifact=-2%
O=C(NCc1ccco1)c1sc2ccccc2c1Cl	1	19	56*	1	-16	-19	10%
COc1cc(/C=C2\SC(N)=NC2=O)cc(Cl)c1O	68*	18	61*	1	2	-18	10%	Alpha artifact=-4%
O=C1C=C(c2c(O)ccc3ccccc23)c2ccccc2C1=O	112*	-56	40	0	-6	56	nt	Alpha artifact=-14%
COc1ccc2c(Cl)c(C(=O)N/N=C/c3cccnc3)sc2c1	-2	nt	64*	1	-17	nt	10%
CCN(CC)CCCNc1ccc2ncn3c4ccc(O)cc4c(=O)c1c23	64*	14	87*	21	38*	-14	10%	Alpha artifact=-3%
Cc1ccc2c(c1C)-c1c(ccc(C)c1C)C(=O)C2=O	85*	-46	54*	2	-29	46	9%	Alpha artifact=-8%
Oc1cc(-c2ccncc2)cc2cccnc12	nt	-9	76*	7	7	9	11%
O=C(C1CCCN1S(=O)(=O)c1ccc(Cl)s1)N1CCN(c2ccccc2)CC1 (stereo unspecified)	-2	nt	nt	nt	nt	nt	nt
N#Cc1c(C(F)(F)F)cc(-c2cccc(Cl)c2)[nH]c1=O	-19	nt	54*	0	-8	i	8%
